Experimental findings from ChEMBL document CHEMBL1268916, “Second generation 2-pyridyl biphenyl amide inhibitors of the hedgehog pathway” (Bioorg Med Chem Lett, 2010) are described below.

≈ marks a conversion by molar mass, not a printed value. Calls of active or inactive are those of the source. No cut-off for these calls is given here.

Cytochrome P450 3A4, sequence (P08684 whole entry): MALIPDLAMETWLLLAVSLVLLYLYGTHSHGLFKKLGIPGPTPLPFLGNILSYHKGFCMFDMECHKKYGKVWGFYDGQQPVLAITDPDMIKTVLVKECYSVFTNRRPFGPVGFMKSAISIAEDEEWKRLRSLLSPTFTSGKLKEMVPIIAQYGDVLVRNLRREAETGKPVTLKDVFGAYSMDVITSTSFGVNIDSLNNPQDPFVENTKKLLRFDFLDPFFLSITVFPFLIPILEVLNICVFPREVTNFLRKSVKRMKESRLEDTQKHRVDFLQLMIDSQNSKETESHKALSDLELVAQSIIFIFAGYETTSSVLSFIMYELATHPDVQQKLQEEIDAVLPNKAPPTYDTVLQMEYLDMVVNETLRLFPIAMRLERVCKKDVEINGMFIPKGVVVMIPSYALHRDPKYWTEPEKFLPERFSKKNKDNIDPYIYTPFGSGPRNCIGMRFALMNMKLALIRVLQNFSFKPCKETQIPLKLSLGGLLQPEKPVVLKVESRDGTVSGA
Cytochrome P450 2C9, sequence (P11712 whole entry): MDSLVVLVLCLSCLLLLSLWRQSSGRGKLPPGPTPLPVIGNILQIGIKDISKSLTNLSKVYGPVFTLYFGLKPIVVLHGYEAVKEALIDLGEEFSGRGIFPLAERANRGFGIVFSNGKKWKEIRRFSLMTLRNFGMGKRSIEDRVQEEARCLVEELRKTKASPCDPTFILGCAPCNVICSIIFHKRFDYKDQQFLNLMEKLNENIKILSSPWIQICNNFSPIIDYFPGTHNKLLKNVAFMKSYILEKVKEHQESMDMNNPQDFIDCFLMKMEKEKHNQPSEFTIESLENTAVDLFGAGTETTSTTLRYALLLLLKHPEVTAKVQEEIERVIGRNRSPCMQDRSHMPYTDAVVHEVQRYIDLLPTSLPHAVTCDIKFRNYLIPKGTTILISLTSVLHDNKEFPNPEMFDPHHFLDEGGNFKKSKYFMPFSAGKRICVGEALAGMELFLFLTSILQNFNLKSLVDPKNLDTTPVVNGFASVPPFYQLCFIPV

Test system in the first data set: not listed separately
Briefly: Inhibition of Hedgehog signaling in human HEPM cells assessed as reduction in receptor-mediated Gli1 mRNA expression by reporter gene assay. The data set is classed as cell-based.
Details: not given
A general note: Reporter assays use an easily measured gene product as a stand-in for the process of interest.
For the molecule `Cc1nc(NCC(C)C)ccc1C(=O)Nc1ccc(Cl)c(-c2ccccn2)c1`, the IC50 (as a rule, the concentration at which inhibition is half-maximal) came out at 14 nM.
Same read-out and setting: with `NS(=O)(=O)c1ccc(C(=O)Nc2ccc(Cl)c(-c3ccccn3)c2)c(Cl)c1` the figure was 5 nM; with `Cc1ncn(-c2ccc(C(=O)Nc3ccc(Cl)c(-c4ccccn4)c3)c(C)n2)n1`, 8 nM; with `CS(=O)(=O)Cc1ccc(C(=O)Nc2ccc(Cl)c(-c3ccccn3)c2)c(Cl)c1`, 1 nM.
For the molecule `O=C(Nc1ccc(Cl)c(-c2ccccn2)c1)c1ccc(-n2cncn2)nc1`, the IC50 is 8 nM.
As for `Cc1nc(NCCO)ccc1C(=O)Nc1ccc(Cl)c(-c2ccccn2)c1`, the IC50 is 23 nM.
In the case of `O=C(NCc1ccccn1)c1ccc(C(=O)Nc2ccc(Cl)c(-c3ccccn3)c2)c(Cl)c1`, the IC50 was determined as 0.4 nM.

Test system in the next data set: not listed separately
Briefly: Plasma concentration in Calu-6 cells xenografted nude mouse PK/PD model at 75 mg/kg, po bid for 5 days measured 4 hrs post last dose relative to untreated control. Format: ADME, organism-based. Set-up: dose 75 mg/kg, route oral.
Details: not given
The essentials: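 Calu-6 tumor-bearing mice were dosed orally 75 mg/kg BID for five doses. Plasma was sampled 4 h after the last dose, at the same time as tumor harvest. Compound was given as free base or HCl salt, suspended in a methylcellulose/Tween or Labrafil-based vehicle.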
In turn, `Cc1ncn(-c2ccc(C(=O)Nc3ccc(Cl)c(-c4ccccn4)c3)c(C)n2)n1` gave a concentration at 4 h of 150000 nM.
Same read-out and setting: with `CS(=O)(=O)Cc1ccc(C(=O)Nc2ccc(Cl)c(-c3ccccn3)c2)c(Cl)c1` the figure was 300 nM.

Test system in a further data set: not listed separately
In words: Thermodynamic solubility at pH 1.0. Format: physicochemical. The note with it: buffer.
With `Cc1ncn(-c2ccc(C(=O)Nc3ccc(Cl)c(-c4ccccn4)c3)c(C)n2)n1`, the solubility (thermodynamic) (in general, solubility found after equilibrating the solid with the medium) was found to be 900 µg/mL (≈ 2220 µM).
Still for that read-out and setting: next, `CS(=O)(=O)Cc1ccc(C(=O)Nc2ccc(Cl)c(-c3ccccn3)c2)c(Cl)c1`: 110 µg/mL (≈ 253 µM); `O=C(Nc1ccc(Cl)c(-c2ccccn2)c1)c1ccc(-n2cncn2)nc1`: 4000 µg/mL (≈ 10600 µM).
On the same count and under the same terms, next, `O=C(NCc1ccccn1)c1ccc(C(=O)Nc2ccc(Cl)c(-c3ccccn3)c2)c(Cl)c1`: 4300 µg/mL (≈ 9010 µM).

A further data set has as its system Mus musculus. Briefly: Inhibition of Hedgehog signaling in Calu-6 cells xenografted nude mouse PK/PD model assessed as reduction in Gli1 mRNA expression at 25 mg/kg, po bid for 5 days measured 4 hrs post last dose relative to untreated control.
Details: not given
The data set is classed as functional.
On to `O=C(NCc1ccccn1)c1ccc(C(=O)Nc2ccc(Cl)c(-c3ccccn3)c2)c(Cl)c1`, for which the inhibition in vivo (commonly the relative decrease from the control value, in per cent) at 25 mg/kg was 90%.

Test system in the next data set: not listed separately
In words: Plasma concentration in Calu-6 cells xenografted nude mouse PK/PD model at 25 mg/kg, po bid for 5 days measured 6 hrs post last dose relative to untreated control. Format: ADME, organism-based. On the set-up: dose 25 mg/kg, route oral.
Details: not given
With `O=C(NCc1ccccn1)c1ccc(C(=O)Nc2ccc(Cl)c(-c3ccccn3)c2)c(Cl)c1`, the concentration at 6 h was determined as 1700 nM.

The next data set addresses Cytochrome P450 2C9 (Homo sapiens, UniProt P11712). In words: Inhibition of CYP2C9. Format: ADME.
Details: not given
The molecule `Cc1nc(NCC(C)C)ccc1C(=O)Nc1ccc(Cl)c(-c2ccccn2)c1` displayed a 50% inhibitory concentration (IC50) of 500 nM.
On the same count and under the same terms, next, `NS(=O)(=O)c1ccc(C(=O)Nc2ccc(Cl)c(-c3ccccn3)c2)c(Cl)c1`: greater than 20000 nM; `Cc1ncn(-c2ccc(C(=O)Nc3ccc(Cl)c(-c4ccccn4)c3)c(C)n2)n1`: greater than 20000 nM; `CS(=O)(=O)Cc1ccc(C(=O)Nc2ccc(Cl)c(-c3ccccn3)c2)c(Cl)c1`: 16000 nM.
In turn, `O=C(Nc1ccc(Cl)c(-c2ccccn2)c1)c1ccc(-n2cncn2)nc1` had a half-maximal inhibitory concentration (IC50) of 200 nM.
Turning to `Cc1nc(NCCO)ccc1C(=O)Nc1ccc(Cl)c(-c2ccccn2)c1`, the IC50 is greater than 20000 nM.
Still for that read-out and setting: next, `O=C(NCc1ccccn1)c1ccc(C(=O)Nc2ccc(Cl)c(-c3ccccn3)c2)c(Cl)c1`: 4500 nM.

Test system in another data set: not listed separately
Briefly: Inhibition of Hedgehog signaling in mouse S12 cells assessed as reduction in receptor-mediated Gli1 mRNA expression by reporter gene assay. Format: cell-based.
Details: not given
Take `Cc1nc(NCC(C)C)ccc1C(=O)Nc1ccc(Cl)c(-c2ccccn2)c1`: the IC50 came to 53 nM.
On the same count and under the same terms, next, `NS(=O)(=O)c1ccc(C(=O)Nc2ccc(Cl)c(-c3ccccn3)c2)c(Cl)c1`: 35 nM.
As to `Cc1ncn(-c2ccc(C(=O)Nc3ccc(Cl)c(-c4ccccn4)c3)c(C)n2)n1`, the IC50 turned out to be 67 nM.
`CS(=O)(=O)Cc1ccc(C(=O)Nc2ccc(Cl)c(-c3ccccn3)c2)c(Cl)c1`: the IC50 was found to be 3 nM.
Same read-out and setting: with `O=C(Nc1ccc(Cl)c(-c2ccccn2)c1)c1ccc(-n2cncn2)nc1` the figure was 47 nM; with `Cc1nc(NCCO)ccc1C(=O)Nc1ccc(Cl)c(-c2ccccn2)c1`, 62 nM; with `O=C(NCc1ccccn1)c1ccc(C(=O)Nc2ccc(Cl)c(-c3ccccn3)c2)c(Cl)c1`, 4 nM.

The next data set concerns Mus musculus. Briefly: Antitumor activity in mouse medulloblastoma allograft model harboring tumors with activating mutations in Hh pathway (Ptch+/-) assessed as complete regression of tumor volume at 5 mg/kg, po bid. Format: functional, organism-based. On the set-up: dose 5 mg/kg.
Details: not given
The procedure, abridged:
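Spontaneous medulloblastomas from Ptch+/- mice passaged subcutaneously in nude mice. Once tumors were established, mice were dosed twice daily for 20 days at 5 mg/kg BID. Tumor volume was followed over time.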
`O=C(NCc1ccccn1)c1ccc(C(=O)Nc2ccc(Cl)c(-c3ccccn3)c2)c(Cl)c1`: the inhibition result was “Active”.

Test system in a further data set: not listed separately
Briefly: Clearance in rat at 5 mg/kg, po or 1 mg/kg, iv. Format: ADME, organism-based. The note with it: in vivo. The essentials: (§1)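 Male rats received the TFA salt as a solution. The IV dose was 1 mg/kg in 80% PEG or in 5% DMSO/5% cremophor. The oral dose was 5 mg/kg in 60–80% PEG.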
Take `Cc1ncn(-c2ccc(C(=O)Nc3ccc(Cl)c(-c4ccccn4)c3)c(C)n2)n1`: the clearance stood at 0.7 mL/min/kg.
Same read-out and setting: next, `CS(=O)(=O)Cc1ccc(C(=O)Nc2ccc(Cl)c(-c3ccccn3)c2)c(Cl)c1`: 5.5 mL/min/kg; `O=C(Nc1ccc(Cl)c(-c2ccccn2)c1)c1ccc(-n2cncn2)nc1`: 4 mL/min/kg; `O=C(NCc1ccccn1)c1ccc(C(=O)Nc2ccc(Cl)c(-c3ccccn3)c2)c(Cl)c1`: 6.7 mL/min/kg.

For a further data set, the system named is Mus musculus. In words: Inhibition of Hedgehog signaling in Calu-6 cells xenografted nude mouse PK/PD model assessed as reduction in Gli1 mRNA expression at 75 mg/kg, po bid for 5 days measured 4 hrs post last dose relative to untreated control. The data set is classed as functional. The following applies: Calu-6, po, in the assay text read “for 5 doses” for “for 5 days”. The procedure, abridged:
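Nude mice bearing established Calu-6 tumors got 75 mg/kg by oral gavage BID for five doses. Tumors were harvested 4 h after the last dose. Stromal (murine) Gli1 mRNA was measured and expressed relative to vehicle-treated tumors. Compound was given as free base or HCl salt, suspended in a methylcellulose/Tween or Labrafil-based formulation.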
As for `CS(=O)(=O)Cc1ccc(C(=O)Nc2ccc(Cl)c(-c3ccccn3)c2)c(Cl)c1`, the inhibition in vivo at 75 mg/kg is 0%.

Test system in the next data set: not listed separately
Briefly: Volume of distribution at steady state in rat at 5 mg/kg, po or 1 mg/kg, iv. The data set is classed as ADME, organism-based. The following applies: in vivo, read-out: Vdss. The procedure, abridged: as §1
Take `Cc1ncn(-c2ccc(C(=O)Nc3ccc(Cl)c(-c4ccccn4)c3)c(C)n2)n1`: the Vd turned out to be 0.24 L/kg.
Same read-out and setting: with `O=C(Nc1ccc(Cl)c(-c2ccccn2)c1)c1ccc(-n2cncn2)nc1` the figure was 1.4 L/kg.

The test system of a further data set is Mus musculus. Briefly: Inhibition of Hedgehog signaling in Calu-6 cells xenografted nude mouse PK/PD model assessed as reduction in Gli1 mRNA expression at 75 mg/kg, po bid for 5 doses measured 4 hrs post last dose relative to untreated control. The note with it: Calu-6, po.
As for `Cc1ncn(-c2ccc(C(=O)Nc3ccc(Cl)c(-c4ccccn4)c3)c(C)n2)n1`, the inhibition in vivo at 75 mg/kg came out at 50%.

Another data set addresses Cytochrome P450 3A4 (Homo sapiens, UniProt P08684). Briefly: Inhibition of CYP3A4. Format: ADME.
Details: not given
On to `Cc1nc(NCC(C)C)ccc1C(=O)Nc1ccc(Cl)c(-c2ccccn2)c1`, for which the IC50 was 19000 nM.
In turn, `NS(=O)(=O)c1ccc(C(=O)Nc2ccc(Cl)c(-c3ccccn3)c2)c(Cl)c1` came in with a half-inhibitory concentration (IC50) greater than 20000 nM.
Same read-out and setting: next, `Cc1ncn(-c2ccc(C(=O)Nc3ccc(Cl)c(-c4ccccn4)c3)c(C)n2)n1`: greater than 20000 nM.
Same read-out and setting: with `CS(=O)(=O)Cc1ccc(C(=O)Nc2ccc(Cl)c(-c3ccccn3)c2)c(Cl)c1` the figure was greater than 20000 nM; with `O=C(Nc1ccc(Cl)c(-c2ccccn2)c1)c1ccc(-n2cncn2)nc1`, 200 nM; with `Cc1nc(NCCO)ccc1C(=O)Nc1ccc(Cl)c(-c2ccccn2)c1`, greater than 20000 nM.
`O=C(NCc1ccccn1)c1ccc(C(=O)Nc2ccc(Cl)c(-c3ccccn3)c2)c(Cl)c1` gave an IC50 greater than 20000 nM.

Test system in the next data set: not listed separately
In words: Thermodynamic solubility at pH 6.5. The data set is classed as physicochemical. The following applies: buffer.
On to `Cc1ncn(-c2ccc(C(=O)Nc3ccc(Cl)c(-c4ccccn4)c3)c(C)n2)n1`, for which the solubility (thermodynamic) came to 6 µg/mL (≈ 14.8 µM).
On the same count and under the same terms, next, `CS(=O)(=O)Cc1ccc(C(=O)Nc2ccc(Cl)c(-c3ccccn3)c2)c(Cl)c1`: 3 µg/mL (≈ 6.89 µM); `O=C(Nc1ccc(Cl)c(-c2ccccn2)c1)c1ccc(-n2cncn2)nc1`: 8 µg/mL (≈ 21.2 µM).
For the molecule `O=C(NCc1ccccn1)c1ccc(C(=O)Nc2ccc(Cl)c(-c3ccccn3)c2)c(Cl)c1`, the thermodynamic solubility is 3 µg/mL (≈ 6.28 µM).

A further data set deals with Mus musculus. In words: Volume of distribution in Calu-6 cells xenografted nude mouse PK/PD model at 75 mg/kg, po bid for 5 days measured 4 hrs post last dose relative to untreated control. Format: ADME, organism-based. On the set-up: dose 75 mg/kg, route oral. The following applies: in vivo.
The molecule `Cc1ncn(-c2ccc(C(=O)Nc3ccc(Cl)c(-c4ccccn4)c3)c(C)n2)n1` yielded a Vd of 0.15 L/kg.
